Compounds with a hit are over-represented: about 4.6% of the library has one in this group of screens.
OX1R antag-1 = antagonists of human orexin 1 receptor (OX1R); Orexin/Hypocretin receptor type 1 (Homo sapiens), O43613; OX1R-expressing cells, FRET antagonist read-out; inhibition, % at 6.6 µM; hit rate 1.8% among 330,000; AID 485270, 2010; in the data active means inhibition mostly above about 38%, no sharp cut-off; inactive means mostly below about 40%;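 further: 0% = agonist challenge alone and 100% = reference antagonist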
Target sequence (O43613 whole entry, looked up): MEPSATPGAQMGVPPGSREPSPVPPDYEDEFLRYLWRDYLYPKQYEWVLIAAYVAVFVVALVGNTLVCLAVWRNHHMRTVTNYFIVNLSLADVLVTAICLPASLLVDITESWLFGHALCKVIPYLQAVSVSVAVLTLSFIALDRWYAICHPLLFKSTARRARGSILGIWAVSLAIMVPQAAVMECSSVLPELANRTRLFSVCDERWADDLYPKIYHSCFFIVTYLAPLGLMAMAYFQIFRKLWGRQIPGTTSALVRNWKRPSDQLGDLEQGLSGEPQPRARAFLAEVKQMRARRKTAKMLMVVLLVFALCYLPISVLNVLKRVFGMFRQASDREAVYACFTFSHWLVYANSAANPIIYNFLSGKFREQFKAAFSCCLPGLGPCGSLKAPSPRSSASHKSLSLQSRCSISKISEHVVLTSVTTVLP
TAAR1 antag = human TAAR1 antagonists, primary screen, Fluo-8 calcium fluorescence, CHO RD-HGA16 cells. AID 624466, 2012. inhibition, % at 3 µM. Trace amine-associated receptor 1 (Homo sapiens), Q96RJ0. antagonist. hit rate 1.5% among 360,000;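 active means inhibition above a per-plate cutoff, the mean inhibition of test compounds on that plate plus 3 SD, cut at about 49% in these data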;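 further: 0% = DMSO plus EC80 beta-PEA response and 100% = DMSO alone without agonist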
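System: RD-HGA16 CHO cells with stable hTAAR1 and Gα16 | Probe or stimulus: EC80 β-phenethylamine stimulus | Dosing: 3 µM, single point | Times: Dye loading 75 min at 37 °C, then 30 min room temperature | Measured by: Fluo-8 calcium-sensitive fluorescence | Read-out basis: % inhibition of agonist calcium response | Replicates: n of 1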
CHO parental Ca = ATP-evoked calcium signal inhibitors, parental CHO, primary screen, counter-screen for OX1R antagonist project, cell-based, fluorescence, Fluo-8 calcium dye | parental CHO-K1, ATP-induced calcium, Fluo-8 fluorescence | inhibition, % at 5.6 µM | hit rate 0.63% among 330,000;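 active means inhibition above that plate's mean sample inhibition plus 3 SD, cut at about 26% in these data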;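 further: 0% = ATP-challenged DMSO wells and 100% = DMSO wells without ATP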
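Test system: untransfected parental CHO cell line; also added: ATP stimulus; dosing: 5.6 µM, single dose; signal: calcium-sensitive Fluo-8 fluorescence; measure: percent inhibition of ATP-evoked calcium rise, normalized to controls; benchmarks: low control ATP plus DMSO, high control DMSO only; replication: one well per compound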
OX1R antag-2 = OX1R (HCRTR1) antagonists, primary screen, fluorescence, CHO/OX1R cells, Fluo-8 calcium, orexin A; inhibition, % at 5 µM; AID 434989, 2010; Fluo-8 calcium fluorescence; Orexin/Hypocretin receptor type 1 (Homo sapiens), O43613; hit rate 0.43% among 330,000;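 active means inhibition above its plate's threshold, mean inhibition of all tested compounds on the plate plus 3 SD, cut at about 37% in these data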;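 further: 0% = orexin A challenge wells and 100% = SB-334867-A antagonist wells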
GPR7 antagonist = GPR7 receptor antagonists, primary screen, cell-based, fluorescence, single concentration. hit rate 1.1% among 290,000. Neuropeptides B/W receptor type 1 (Homo sapiens), P48145. GPR7-expressing cells, fluorescence antagonist assay. AID 1861, 2009. inhibition, % at 4.4 µM; in the data active means inhibition above about 16%, passing the limit was not always enough;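 further: cells stimulated with the agonist NPW; 0% = agonist with vehicle and 100% = vehicle without agonist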
TAAR1 ag = human TAAR1 agonists, primary screen, Fluo-8 calcium fluorescence, CHO RD-HGA16 cells. Trace amine-associated receptor 1 (Homo sapiens), Q96RJ0. vehicle wells 0%, saturating PEA agonist 100%. activation, % at 3 µM. hit rate 0.99% among 360,000. AID 624467, 2012;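 active means activation above the mean activation of all test compounds in the run plus 3 SD, cut at about 38% in these data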
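test system = CHO RD-HGA16 cells carrying human TAAR1 plus Gα16 | schedule = 17-24 h seeding, 75 min 37 °C dye, 30 min RT | compound dosing = 3 µM single concentration | control set = DMSO and PEA EC100 | replicates = n 1 | signal = Fluo-8 fluorescence, 5 s baseline then 140 s kinetic read | measure = percent activation vs PEA EC100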
nonsel antag count = nonselective antagonists in TAAR1 counter-screen cells, counter-screen for hTAAR1 antagonist project, cell-based, fluorescence, calcium | shares compounds with TAAR1 antag | counterscreen cell line, antagonist mode | inhibition, % at 3 µM | hit rate 77% among 2,400; in the data active means inhibition above about 22%;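 further: CHO-Ga16 host cells stimulated with ATP at an EC80 level; 0% = agonist EC80 plus vehicle and 100% = vehicle without agonist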
TAAR1 ant conf = human TAAR1 antagonists, retest of hits, confirmation, cell-based, fluorescence | shares compounds with TAAR1 antag | TAAR1-expressing cells, fluorescence antagonist read-out | inhibition, % at 3 µM | hit rate 40% among 2,400 | AID 651785, 2012; in the data active means inhibition above about 49%;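 further: CHO-Ga16 host cells challenged with agonist PEA near its EC80; 0% = agonist at EC80 plus vehicle and 100% = vehicle with no agonist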
Ga16 ag counter = calcium activation in Ga16-expressing cells, counter-screen for TAAR1 antagonist project, cell-based, fluorescence | shares compounds with TAAR1 antag | agonist counterscreen | activation, % at 3 µM | hit rate 18% among 2,400 | AID 651953, 2012; in the data active means activation above about 12%;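 further: 0% = vehicle wells and 100% = saturating stimulus response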
TAAR1 ag count = TAAR1 activation by candidate antagonists – cell-based, fluorescence, counter-screen for TAAR1 antagonist project; shares compounds with TAAR1 antag; hTAAR1 cell line, agonist mode; activation, % at 3 µM; hit rate 2% among 2,400; AID 651955, 2012; in the data active means activation above about 37%;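 further: CHO cells stably expressing TAAR1 with calcium dye readout; 0% = DMSO vehicle and 100% = full agonist response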
Numbers without * were called inactive.

Screening CCOC(=O)c1c(CSC(=N)N)n(C)c2cc(Br)c(OC(C)=O)cc12 returned OX1R antag-1 13, TAAR1 antag -23, CHO parental Ca -20, OX1R antag-2 -17, GPR7 antagonist 3 and TAAR1 ag 7.
COc1ccc(OC)c(S(=O)(=O)NCC2CCN(C(=O)C(=O)c3cc4ccccc4o3)CC2)c1 was read as TAAR1 antag 0 and TAAR1 ag 2.
O=S(=O)(c1cccs1)N1CCCc2nc(-c3ccc(F)cc3)ccc21 was read as TAAR1 antag 53*, TAAR1 ag -1, nonsel antag count 33*, TAAR1 ant conf 37, Ga16 ag counter 6 and TAAR1 ag count 1.
C/C(CC(=O)Nc1cccc2c1CCCC2)=N\NC(=O)c1cccc2ccccc12 was read as OX1R antag-1 19, TAAR1 antag 10, CHO parental Ca -18, OX1R antag-2 -17, GPR7 antagonist 16 and TAAR1 ag 1.
`COC(=O)c1cc(NC(=O)c2cc(C(C)(C)C)nn2Cc2ccc(F)cc2)ccc1N1CCOCC1` gave OX1R antag-1 4, TAAR1 antag 63*, CHO parental Ca -26, OX1R antag-2 -6, GPR7 antagonist -18, TAAR1 ag 3, nonsel antag count 31*, TAAR1 ant conf 46, Ga16 ag counter 4 and TAAR1 ag count 0.
For CCCCCCCCN1C(=O)[C@H](CC(=O)NCCC(C)C)C[C@@]2(C(=O)OCC)CCCC=C12 the results were TAAR1 antag 4 and TAAR1 ag -2.
O=C(NNC(=O)c1ccccc1[N+](=O)[O-])c1cnccn1 was read as OX1R antag-1 8, TAAR1 antag -4, CHO parental Ca -6, OX1R antag-2 -5, GPR7 antagonist -10 and TAAR1 ag 5.
Cc1c(Nc2nc3ccccc3nc2NS(=O)(=O)c2cccc(Cl)c2)c(=O)n(-c2ccccc2)n1C was read as OX1R antag-1 27, TAAR1 antag -17, CHO parental Ca -9, OX1R antag-2 -32, GPR7 antagonist 4 and TAAR1 ag 1.
`CC(C)CN1CC(=O)N2C(c3ccccc3)c3[nH]c4ccccc4c3C[C@H]2C1=O` (stereo partly drawn) gave OX1R antag-1 -3, TAAR1 antag 61*, CHO parental Ca -6, OX1R antag-2 -12, GPR7 antagonist 11, TAAR1 ag 36, nonsel antag count 23*, TAAR1 ant conf 45, Ga16 ag counter 13* and TAAR1 ag count 18.
Screening CC1(C)OC(=O)C(=NNc2ccccc2)C(=O)O1 returned OX1R antag-1 52, TAAR1 antag -22, CHO parental Ca 4, OX1R antag-2 4, GPR7 antagonist -2 and TAAR1 ag 2.
For O=S1(=O)CC(N2CCN(CCO)CC2)CN1Cc1cn(Cc2cccc(C(F)(F)F)c2)nn1 (stereo not drawn) the results were TAAR1 antag -4 and TAAR1 ag 3.
`COc1ccc(CNC(=O)Cn2cc(C)c(=O)[nH]c2=O)cc1` gave TAAR1 antag -15 and TAAR1 ag 3.
For CC(C)NC(=O)C1(C)CCCN1C(=O)c1ccc2c(c1)C(C)(C)CCC2(C)C (stereo not drawn) the results were TAAR1 antag -29 and TAAR1 ag 5.
For COc1ccc(CCNC(=O)c2ccc(Cl)c(S(=O)(=O)N(C)c3ccccc3)c2)cc1 the results were OX1R antag-1 3, TAAR1 antag 57*, CHO parental Ca -2, OX1R antag-2 -2, GPR7 antagonist -13, TAAR1 ag 12, nonsel antag count 33*, TAAR1 ant conf 44, Ga16 ag counter 9 and TAAR1 ag count 3.
COc1ccc(CNC(=O)c2cc(C3CC3)nc3c2cnn3C(C)C)cc1 was read as OX1R antag-1 5, TAAR1 antag 50*, CHO parental Ca -9, OX1R antag-2 -33, TAAR1 ag 5, nonsel antag count 12, TAAR1 ant conf 22, Ga16 ag counter 3 and TAAR1 ag count -1.
For CC1(C(=O)NS(=O)(=O)c2cccc(C#N)c2)CCN1C(=O)Cc1ccccc1 (stereo not drawn) the results were TAAR1 antag -3 and TAAR1 ag 1.
CCN1C(=O)CC(c2ccc(OC(C)C)cc2)C1=O (stereo not drawn) was read as OX1R antag-1 -5, TAAR1 antag 2, CHO parental Ca -8, OX1R antag-2 -14, GPR7 antagonist 5 and TAAR1 ag 2.
Screening O=C1CCCCC1CCS(=O)(=O)NCc1ccccc1 (stereo not drawn) returned TAAR1 antag 9 and TAAR1 ag -1.
Screening O=C(NCCn1cc(SCc2ccc(F)cc2)c2ccccc21)c1c(F)cccc1F returned OX1R antag-1 11, TAAR1 antag 74*, CHO parental Ca 42*, OX1R antag-2 8, GPR7 antagonist 3, TAAR1 ag 1, nonsel antag count 31*, TAAR1 ant conf 48, Ga16 ag counter 6 and TAAR1 ag count 6.
CC(C)(C)OC(=O)C[C@@H]1C/C=C\C[C@H](CC(=O)N[C@H](CO)Cc2ccccc2)C(=O)N[C@@H](Cc2ccccc2)COC1=O was read as OX1R antag-1 8, TAAR1 antag 59*, CHO parental Ca -31, OX1R antag-2 -21, TAAR1 ag 17, nonsel antag count 28*, TAAR1 ant conf 40, Ga16 ag counter 5 and TAAR1 ag count 1.

Source: PubChem
